A number with no mark means an inactive call. Calls of active or inactive are those of the source.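 The calls were made as follows: active = growth inhibition above 25% in both replicates, a cutoff set 3 SD above the mean; inconclusive = above 25% in only one replicate; inactive = the rest.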

This experiment is described as follows: S. cerevisiae growth inhibition in permissive medium (OD615), pilot counter-assay for S. cerevisiae lifespan shortening project, permissive growth control (AID 705). The conditions noted are these: OD615, 24 h, at 10 µM, stronger effect = higher value. In short, it runs like this: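 Material: engineered DeaD yeast; compound dosing: one dose 10 µM, DMSO 0.25% final; measure: yeast growth inhibition indicated by reduced 24 h OD615; detection: OD615 turbidity read; incubation: cells pre-grown 4 h, then 24 h compound exposure, 30 °C humidified; medium: permissive synthetic complete medium with raffinose and galactose carbon sources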
With `CCC(C)NC(=O)CCCCCn1c(=O)[nH]c2cc(OC)c(OC)cc2c1=O` (stereo not given), the growth inhibition was -18.5%.

Turning to `Cc1ccc(C(C(=O)NC2CCCC2)N2CCCCC2)cc1` (stereo not given), the growth inhibition was -2.54%.

Regarding `COc1ccccc1N1CCN(C(=O)c2ccc(Br)s2)CC1`, the growth inhibition is -10.4%.

For the compound `Cc1cc(=O)[nH]c(Cc2ccc(OC(C)C)cc2)n1`, the growth inhibition was -6.43%.

`Cc1ccc(-c2nnc3ccc(SC(C)C(=O)O)nn23)cc1` (stereo not given): the growth inhibition was 13.9%.

As to `CSc1nnc(-c2ccco2)n1-c1ccccc1`, the growth inhibition is -6.73%.

`COc1ccc(C2CC(c3cccc(C)c3)n3nc(N)nc3N2)cc1` (stereo not given): the growth inhibition was 6.39%.

On to `O=C(COc1ccccc1F)c1ccc(O)cc1O`, for which the growth inhibition is -0.53%.

On to `O=C(C1CCN(S(=O)(=O)c2cccc3cccnc23)CC1)N1CCN(C2CCCC2)CC1`, for which the growth inhibition is -9.46%.

Take `COc1ccc(N2C(=O)C3CCCN3C2c2ccccc2OC)cc1` (stereo not given): the growth inhibition is 2.4%.

Turning to `O=S(=O)(Nc1ccc(-c2nc3cccnc3s2)cc1)c1cccs1`, the growth inhibition is -4.44%.

For the compound `COc1cc(OC)c(C2CC(=O)N3CN(C)CSC3=C2C#N)cc1OC` (stereo not given), the growth inhibition is 19.5%.

`CCOCCn1c(SCc2ccc(C)cc2)nc2c1c(=O)[nH]c(=O)n2C`: the growth inhibition is -5.33%.

With `CC1Oc2ccccc2C=C1C1/C(=C(/O)c2ccccc2)C(=O)C(=O)N1CCCN(C)C` (stereo not given), the growth inhibition is -3.27%.

`c1ccc2cc3[nH]c(CN4CCCCC4)nc3cc2c1`: the growth inhibition was -19.8%.

Regarding `CCCCCOc1ccc(NC(=O)CCCC(=O)O)cc1`, the growth inhibition was -3.13%.

As to `COc1cccc(NC(=O)CSc2nnc(-c3ccc(C)cc3)o2)c1`, the growth inhibition was -10.3%.

For `COCCCN1C(=O)C(O)=C(C(=O)c2ccc(C)o2)C1c1cccc(Br)c1` (stereo not given), the growth inhibition was -10.6%.

Take `CCOc1ccc(OCC)c(S(=O)(=O)NCCCN2CCOCC2)c1`: the growth inhibition was -13.8%.

As to `CC1CCc2nn(CC(=O)NCCCN3CCCC3=O)cc2C1` (stereo not given), the growth inhibition was -17.8%.

For the compound `Clc1ccc(Cc2nnc(-c3ccccc3Br)o2)cc1`, the growth inhibition was 1.55%.

For the compound `Cc1cc(C)c(C)c(OCC(=O)NCCN(C)C)c1`, the growth inhibition is -11.6%.

Consider `COC(=O)CCS(=O)(=O)c1cc(Cl)ccc1Cl`, for which the growth inhibition is -5.18%.

Consider `Cn1cccc1Cc1nnc(SCC(=O)N2CCCC2)n1CCc1ccccc1`, for which the growth inhibition was 1.38%.

In the case of `CC1NC(=O)NC1CCCCC(=O)O` (stereo not given), the growth inhibition is -6.38%.

With `CCOC(=O)c1cc(-c2ccc(F)cc2)n(CC(=O)Nc2nccs2)c1C`, the growth inhibition is -11.3%.

As for `Cn1c(SCC(=O)Nc2ccccc2F)nnc1-c1cccnc1`, the growth inhibition is -5.35%.

Regarding `CCn1cc(C(=O)Nc2ccc3c(c2)OCCO3)c2cc(OC)c(OC)cc2c1=O`, the growth inhibition was -10%.

On to `O=C1c2ccccc2C(=O)N1CCCc1nc(-c2ccc(Cl)cc2)no1`, for which the growth inhibition was -1.86%.

Consider `CN1C(=O)c2cccc(NC(=O)Cc3ccccc3)c2C1=O`, for which the growth inhibition was 1.68%.

On to `CCc1c(C(C)O)oc2ccc3c(C)cc(=O)oc3c12` (stereo not given), for which the growth inhibition is -9.42%.

Turning to `O=C(NCCc1ccccc1)c1ccncc1`, the growth inhibition is -5.38%.

In the case of `Cc1onc(-c2ccccc2Cl)c1C(=O)N(C)C1CCCCC1`, the growth inhibition is -18.5%.

Turning to `CCN(CC(=O)NCc1ccc(F)cc1)C(=O)C1CCN(C(=O)Nc2ccccc2)CC1`, the growth inhibition is -2.92%.

As for `CCCCCn1c(=N)n(CC(O)COc2ccccc2OC)c2ccccc21` (stereo not given), the growth inhibition was -4.93%.

`N#CC1=C(N)Oc2c(sc3ccccc23)C1c1ccco1` (stereo not given): the growth inhibition was -25.7%.

For `COc1ccccc1N1CCN(Cc2cc(Br)c(O)c3ncccc23)CC1`, the growth inhibition is 96.8% (active).

Take `CC(=O)Nc1ccc(S(=O)(=O)N2CCN(c3nc(NC4CCCC4)c4ccccc4n3)CC2)cc1`: the growth inhibition is 0.72%.

Turning to `COc1cc(NC(=O)c2c(-c3ccccc3Cl)noc2C)c2ncccc2c1`, the growth inhibition is -15.8%.

As to `O=C(O)CCc1ccc(-c2cccs2)n1NC(=O)c1ccc(Cl)cc1`, the growth inhibition is -6.03%.
